From ChEMBL document CHEMBL1157638, “Fluorescent epigenetic small molecule induces expression of the tumor suppressor ras-association domain family 1A and inhibits human prostate xenograft” (J Med Chem, 2010)
The source made the active and inactive calls. No cut-off for these calls is given here.

Legend:
[1] = system: MCF7; test: Growth inhibition of human MCF7 cells assessed as cell growth at 10 nM relative to untreated control; format: functional; conditions: read-out: Activity
[2] = system: MOLT-4; test: Growth inhibition of human MOLT4 cells assessed as cell growth at 100 nM relative to untreated control; format: functional; conditions: read-out: Activity
[3] = system: HCT-116; test: Growth inhibition of human HCT116 cells assessed as cell growth at 100 nM relative to untreated control; format: functional; conditions: read-out: Activity
Outline: (§1)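 Run externally at the National Cancer Institute as a 59-cell-line panel screen, with concentrations up to 100 μM. Growth was scored relative to control, where negative growth or total cell kill was possible. Data are in the Supporting Information.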

[4] = system: KM12; test: Growth inhibition of human KM12 cells assessed as cell growth at 100 nM relative to untreated control; format: functional; conditions: read-out: Activity
[5] = system: LOX IMVI; test: Growth inhibition of human LOXIMVI cells assessed as cell growth at 100 nM relative to untreated control; format: functional; conditions: read-out: Activity
[6] = system: OVCAR-4; test: Growth inhibition of human OVCAR4 cells assessed as cell growth at 100 nM relative to untreated control; format: functional; conditions: read-out: Activity
[7] = system: NCI/ADR-RES; test: Growth inhibition of human NCI/ADR-RES cells assessed as cell growth at 100 nM relative to untreated control; format: functional; conditions: read-out: Activity
[8] = system: TK-10; test: Growth inhibition of human TK10 cells assessed as cell growth at 100 nM relative to untreated control; format: functional; conditions: read-out: Activity
[9] = system: MCF7; test: Growth inhibition of human MCF7 cells assessed as cell growth at 100 nM relative to untreated control; format: functional; conditions: read-out: Activity
[10] = system: HCC 2998; test: Growth inhibition of human HCC2998 cells assessed as cell growth at 1 uM relative to untreated control; format: functional; conditions: read-out: Activity; outline: as §1
[11] = system: MDA-MB-435; test: Growth inhibition of human MDA-MB-435 cells assessed as cell growth at 1 uM relative to untreated control; format: functional; conditions: read-out: Activity
[12] = system: UACC-62; test: Growth inhibition of human UACC62 cells assessed as cell growth at 1 nM relative to untreated control; format: functional; conditions: read-out: Activity
[13] = system: CAKI-1; test: Growth inhibition of human Caki1 cells assessed as cell growth at 1 nM relative to untreated control; format: functional; conditions: read-out: Activity; outline: as §1
[14] = system: TK-10; test: Growth inhibition of human TK10 cells assessed as cell growth at 1 nM relative to untreated control; format: functional; conditions: read-out: Activity
[15] = system: T47D; test: Growth inhibition of human T47D cells assessed as cell growth at 1 nM relative to untreated control; format: functional; conditions: read-out: Activity
[16] = system: HL-60(TB); test: Growth inhibition of human HL-60(TB) cells assessed as cell growth at 10 nM relative to untreated control; format: functional; conditions: read-out: Activity
[17] = system: HOP-62; test: Growth inhibition of human HOP62 cells assessed as cell growth at 10 nM relative to untreated control; format: functional; conditions: read-out: Activity; outline: as §1
[18] = system: NCI-H460; test: Growth inhibition of human NCI-H460 cells assessed as cell growth at 10 nM relative to untreated control; format: functional; conditions: read-out: Activity
[19] = system: SN12C; test: Growth inhibition of human SN12C cells assessed as cell growth at 1 uM relative to untreated control; format: functional; conditions: read-out: Activity
[20] = system: TK-10; test: Growth inhibition of human TK10 cells assessed as cell growth at 1 uM relative to untreated control; format: functional; conditions: read-out: Activity
[21] = Growth inhibition of human Hs 578T cells assessed as cell growth at 1 uM relative to untreated control; format: functional; conditions: read-out: Activity
[22] = system: NCI-H460; test: Growth inhibition of human NCI-H460 cells assessed as cell growth at 10 uM relative to untreated control; format: functional; conditions: read-out: Activity
[23] = system: SNB-75; test: Growth inhibition of human SNB75 cells assessed as cell growth at 10 uM relative to untreated control; format: functional; conditions: read-out: Activity
[24] = system: LOX IMVI; test: Growth inhibition of human LOXIMVI cells assessed as cell growth at 10 uM relative to untreated control; format: functional; conditions: read-out: Activity
[25] = system: MDA-MB-435; test: Growth inhibition of human MDA-MB-435 cells assessed as cell growth at 10 uM relative to untreated control; format: functional; conditions: read-out: Activity
[26] = system: OVCAR-8; test: Growth inhibition of human OVCAR8 cells assessed as cell growth at 10 uM relative to untreated control; format: functional; conditions: read-out: Activity
[27] = system: PC-3; test: Growth inhibition of human PC3 cells assessed as cell growth at 10 uM relative to untreated control; format: functional; conditions: read-out: Activity
[28] = system: HOP-92; test: Growth inhibition of human HOP92 cells; format: functional; outline: as §1
[29] = system: KM12; test: Growth inhibition of human KM12 cells; format: functional
[30] = system: SNB-75; test: Growth inhibition of human SNB75 cells; format: functional
[31] = system: MDA-MB-435; test: Growth inhibition of human MDA-MB-435 cells; format: functional; conditions: read-out: LC50 (the source's name)
[32] = system: SK-MEL-2; test: Growth inhibition of human SK-MEL-2 cells; format: functional
[33] = system: IGROV-1; test: Growth inhibition of human IGROV1 cells; format: functional
[34] = system: OVCAR-8; test: Growth inhibition of human OVCAR8 cells; format: functional
[35] = system: SK-OV-3; test: Growth inhibition of human SKOV3 cells; format: functional
[36] = system: A498; test: Growth inhibition of human A498 cells; format: functional
[37] = system: PC-3; test: Increase in RASSF1A gene expression in human PC3 cells at 5 uM after 3 days hrs by RT-PCR; format: functional, cell-based
Outline: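 PC-3 cells incubated 3 days with compound, then RNA extracted with TRIzol. 500 ng total RNA reverse-transcribed with random hexamers. RASSF1A amplified with previously described primers and conditions. Products run on 1.5% agarose and stained with ethidium bromide. Bands quantified by densitometry against untreated cells, with RASSF1A re-expression from the reference alkaloid set to 100%.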

[38] = target: DNA (cytosine-5)-methyltransferase 3A (Homo sapiens) (UniProt Q9Y6K1); test: Binding affinity to DNMT3a in human PC3 cells cytoplasm at 5 uM after 6 hrs by antibody staining; format: cell-based; conditions: PC-3
DNA (cytosine-5)-methyltransferase 3A (Homo sapiens), sequence (Q9Y6K1 whole entry, looked up): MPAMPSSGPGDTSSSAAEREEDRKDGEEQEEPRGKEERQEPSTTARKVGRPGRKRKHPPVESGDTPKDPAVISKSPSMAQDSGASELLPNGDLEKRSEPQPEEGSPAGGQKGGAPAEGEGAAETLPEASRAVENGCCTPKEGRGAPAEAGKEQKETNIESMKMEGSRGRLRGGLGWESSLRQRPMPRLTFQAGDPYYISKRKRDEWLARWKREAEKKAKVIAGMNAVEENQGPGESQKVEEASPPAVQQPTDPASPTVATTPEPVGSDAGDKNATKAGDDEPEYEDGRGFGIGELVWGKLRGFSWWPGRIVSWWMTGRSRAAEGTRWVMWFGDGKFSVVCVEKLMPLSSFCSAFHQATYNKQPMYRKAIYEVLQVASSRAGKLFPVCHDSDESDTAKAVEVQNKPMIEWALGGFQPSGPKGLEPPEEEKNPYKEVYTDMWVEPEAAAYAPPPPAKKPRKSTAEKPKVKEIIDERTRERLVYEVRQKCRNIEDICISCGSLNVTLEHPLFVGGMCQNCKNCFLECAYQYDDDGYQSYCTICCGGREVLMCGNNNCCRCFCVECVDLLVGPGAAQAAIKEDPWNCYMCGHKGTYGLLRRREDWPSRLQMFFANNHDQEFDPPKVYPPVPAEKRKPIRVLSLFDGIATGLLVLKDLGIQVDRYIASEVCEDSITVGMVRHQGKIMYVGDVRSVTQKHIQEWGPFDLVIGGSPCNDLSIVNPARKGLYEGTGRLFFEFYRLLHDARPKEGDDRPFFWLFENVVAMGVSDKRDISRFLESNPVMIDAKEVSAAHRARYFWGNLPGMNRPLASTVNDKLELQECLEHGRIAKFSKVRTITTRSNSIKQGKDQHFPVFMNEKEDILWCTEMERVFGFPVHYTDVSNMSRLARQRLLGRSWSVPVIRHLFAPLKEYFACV
Outline: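 PC-3 cells were plated overnight on fibronectin/[…]-coated slides and treated with 5 μM compound or DMSO for 1-6 h. Cells were PBS-washed, fixed in 4% formaldehyde, and stained with propidium iodide (nuclei) and anti-DNMT3a or anti-DNMT3b antibody. The compound was excited at 725 nm by multiphoton laser and imaged through a 500-550 nm filter by confocal microscopy.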

[39] = system: SR; test: Growth inhibition of human SR cells assessed as cell growth at 1 nM relative to untreated control; format: functional; conditions: read-out: Activity
[40] = system: TK-10; test: Growth inhibition of human TK10 cells; format: functional
[41] = system: HCC 2998; test: Growth inhibition of human HCC2998 cells assessed as cell growth at 10 nM relative to untreated control; format: functional; conditions: read-out: Activity; outline: as §1
[42] = system: HCT-15; test: Growth inhibition of human HCT15 cells assessed as cell growth at 10 nM relative to untreated control; format: functional; conditions: read-out: Activity; outline: as §1
[43] = system: OVCAR-5; test: Growth inhibition of human OVCAR5 cells assessed as cell growth at 10 nM relative to untreated control; format: functional; conditions: read-out: Activity
[44] = read-out: LC50 (the source's name)

COc1ccc2c(c1)[nH]c1c(C)c(OS(=O)(=O)c3cccc4c(N(C)C)cccc34)ccc12
growth at 0.01 µM [1]: 86%
growth at 0.1 µM [2]: 99%
growth at 0.1 µM [3]: 94%
growth at 0.1 µM [4]: 97%
growth at 0.1 µM [5]: 91%
growth at 0.1 µM [6]: 87%
growth at 0.1 µM [7]: 93%
growth at 0.1 µM [8]: 107%
growth at 0.1 µM [9]: 81%
growth at 1 µM [10]: 52%
growth at 1 µM [11]: -5%
growth at 0.001 µM [12]: 89%
growth at 0.001 µM [13]: 98%
growth at 0.001 µM [14]: 97%
growth at 0.001 µM [15]: 95%
growth at 0.01 µM [16]: 83%
growth at 0.01 µM [17]: 111%
growth at 0.01 µM [18]: 101%
growth at 1 µM [19]: 51%
growth at 1 µM [20]: 48%
growth at 1 µM [21]: 20%
growth at 10 µM [22]: -3%
growth at 10 µM [23]: -12%
growth at 10 µM [24]: 14%
growth at 10 µM [25]: -1%
growth at 10 µM [26]: 24%
growth at 10 µM [27]: 7%
GI50 [28]: 9.51 µM
TGI [28]: 94.8 µM
CC50 [28, 44]: > 100 µM
GI50 [29]: 41.5 µM
TGI [29]: > 100 µM
CC50 [29, 44]: > 100 µM
GI50 [30]: 4.48 µM
TGI [30]: 47.1 µM
CC50 [30, 44]: > 100 µM
CC50 [31]: > 100 µM
GI50 [32]: 10 µM
TGI [32]: > 100 µM
CC50 [32, 44]: > 100 µM
GI50 [33]: 27.6 µM
TGI [33]: > 100 µM
CC50 [33, 44]: > 100 µM
GI50 [34]: 79.6 µM
TGI [34]: > 100 µM
CC50 [34, 44]: > 100 µM
GI50 [35]: 5.47 µM
TGI [35]: > 100 µM
CC50 [35, 44]: > 100 µM
GI50 [36]: 22.4 µM
TGI [36]: 60.2 µM
CC50 [36, 44]: > 100 µM
Activity [37]: Active
Activity [38]: inactive
growth at 0.001 µM [39]: 102%
GI50 [40]: 9.19 µM
TGI [40]: > 100 µM
CC50 [40, 44]: > 100 µM
growth at 0.01 µM [41]: 101%
growth at 0.01 µM [42]: 92%
growth at 0.01 µM [43]: 106%
